Measured values published in ChEMBL document CHEMBL4725470, “Synthesis and Biological Evaluation of Pyrroloindolines as Positive Allosteric Modulators of the α1β2γ2 GABA Receptor” (ACS Med Chem Lett, 2020).
The source made the active and inactive calls. The calls are words filed in the database; no cut-off is given here.

Experiments:
[1] = target: T1, GABA-A receptor; alpha-1/beta-2/gamma-2 (Homo sapiens) (UniProt P14867+P47870+P18507); experiment: Positive allosteric modulator activity at human alpha1beta2Sgamma2S GABA-A receptor expressed in Xenopus laevis oocytes assessed as potentiation of EC10 GABA response by two electrode voltage-clamp assay relative to control; type: cell-based; settings: Oocyte
How it was run: (§1)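 Same sequence as the EC50 potentiation protocol: baseline GABA doses, ligand alone, 30 s incubation, then coapplication, then two GABA check doses. Here 40 μM PAM is coapplied with an EC10–15 GABA dose. The EC10–15 for each mutant receptor was verified from full GABA dose–response curves.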

[2] = target: T1, GABA-A receptor; alpha-1/beta-2/gamma-2 (Homo sapiens); experiment: Positive allosteric modulator activity at human alpha1beta2Sgamma2S GABA-A receptor expressed in Xenopus laevis oocytes in presence of EC50 GABA by two electrode voltage-clamp assay; type: cell-based; settings: Oocyte, filed as positive allosteric modulator
[3] = target: T1, GABA-A receptor; alpha-1/beta-2/gamma-2 (Homo sapiens); experiment: Positive allosteric modulator activity at human alpha1beta2Sgamma2S GABA-A receptor expressed in Xenopus laevis oocytes assessed as potentiation of EC50 GABA response at 40 uM by two electrode voltage-clamp assay relative to control; type: cell-based; settings: Oocyte
How it was run: (§2)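 Two-electrode voltage clamp in oocytes. Three GABA EC50 applications set the baseline. The test ligand alone is then given at 40 μM, followed after a 30 s incubation by GABA EC50 plus 40 μM ligand. Two further GABA EC50 doses check receptor function after modulation. Result is the percent change relative to the GABA-only baseline.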

[4] = target: GABA-A receptor; GABA-A site (alpha1/beta2 interface) (Homo sapiens) (UniProt P14867+P47870); experiment: Positive allosteric modulator activity at human alpha1beta2S GABA-A receptor expressed in Xenopus laevis oocytes assessed as potentiation of EC50 GABA response at 40 uM by two electrode voltage-clamp assay relative to control; type: cell-based; settings: Oocyte; how it was run: as §2
[5] = tested on: Oocyte; experiment: Positive allosteric modulator activity at human GABA-A receptor alpha1beta2Sgamma2S H129R mutant expressed in Xenopus laevis oocytes assessed as potentiation of EC10 GABA response by two electrode voltage-clamp assay relative to control; type: cell-based; settings: filed as positive allosteric modulator; how it was run: as §1
[6] = tested on: Oocyte; experiment: Positive allosteric modulator activity at human GABA-A receptor alpha1beta2Sgamma2S Y209Q mutant expressed in Xenopus laevis oocytes assessed as potentiation of EC10 GABA response by two electrode voltage-clamp assay relative to control; type: cell-based; settings: filed as positive allosteric modulator; how it was run: as §1
[7] = tested on: Oocyte; experiment: Positive allosteric modulator activity at human GABA-A receptor alpha1beta2Sgamma2S Q88C mutant expressed in Xenopus laevis oocytes assessed as potentiation of EC10 GABA response by two electrode voltage-clamp assay relative to control; type: cell-based; settings: filed as positive allosteric modulator; how it was run: as §1
[8] = tested on: Oocyte; experiment: Positive allosteric modulator activity at human GABA-A receptor alpha1beta2Sgamma2S S297I/N289I/S319I triple mutant expressed in Xenopus laevis oocytes assessed as potentiation of EC10 GABA response by two electrode voltage-clamp assay relative to control; type: cell-based; how it was run: as §1
[9] = Positive allosteric modulator activity at rat alpha1beta2gamma2L GABA-A receptor expressed in Xenopus laevis oocytes in presence of EC2-5 GABA by two-electrode voltage clamp assay; type: cell-based; settings: Oocyte
[10] = target: T1, GABA-A receptor; alpha-1/beta-2/gamma-2 (Homo sapiens); experiment: Agonist activity at human alpha1beta2Sgamma2S GABA-A receptor expressed in Xenopus laevis oocytes by two electrode voltage-clamp assay; type: cell-based; settings: Oocyte, filed as agonist
How it was run: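 Test ligand applied alone at 40 μM to oocytes expressing human α1β2γ2 receptors. Current read by two-electrode voltage clamp and compared with GABA EC50 responses recorded in the same sequence.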

[11] = target: T2, GABA-A receptor; alpha-1/beta-2/gamma-2 (Homo sapiens, UniProt P14867+P18507+P47870); experiment: Positive allosteric modulator activity at human alpha1beta2Sgamma2S GABA-A receptor expressed in Xenopus laevis oocytes in presence of EC5 GABA by two electrode voltage-clamp assay; type: cell-based, Oocyte
T2 sequence (P14867 whole entry): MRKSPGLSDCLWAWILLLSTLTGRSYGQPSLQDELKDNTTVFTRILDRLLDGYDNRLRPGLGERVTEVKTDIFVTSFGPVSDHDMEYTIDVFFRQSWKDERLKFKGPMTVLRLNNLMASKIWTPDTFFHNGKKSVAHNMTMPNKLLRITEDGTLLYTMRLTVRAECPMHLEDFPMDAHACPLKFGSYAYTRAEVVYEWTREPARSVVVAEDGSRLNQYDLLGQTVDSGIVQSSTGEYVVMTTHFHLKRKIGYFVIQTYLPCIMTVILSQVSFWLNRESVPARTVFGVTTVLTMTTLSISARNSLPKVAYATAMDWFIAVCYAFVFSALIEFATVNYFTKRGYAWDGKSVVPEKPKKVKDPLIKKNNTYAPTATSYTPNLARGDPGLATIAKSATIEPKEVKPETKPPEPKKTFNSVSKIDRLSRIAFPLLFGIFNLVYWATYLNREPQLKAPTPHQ
T2 sequence (P47870 whole entry): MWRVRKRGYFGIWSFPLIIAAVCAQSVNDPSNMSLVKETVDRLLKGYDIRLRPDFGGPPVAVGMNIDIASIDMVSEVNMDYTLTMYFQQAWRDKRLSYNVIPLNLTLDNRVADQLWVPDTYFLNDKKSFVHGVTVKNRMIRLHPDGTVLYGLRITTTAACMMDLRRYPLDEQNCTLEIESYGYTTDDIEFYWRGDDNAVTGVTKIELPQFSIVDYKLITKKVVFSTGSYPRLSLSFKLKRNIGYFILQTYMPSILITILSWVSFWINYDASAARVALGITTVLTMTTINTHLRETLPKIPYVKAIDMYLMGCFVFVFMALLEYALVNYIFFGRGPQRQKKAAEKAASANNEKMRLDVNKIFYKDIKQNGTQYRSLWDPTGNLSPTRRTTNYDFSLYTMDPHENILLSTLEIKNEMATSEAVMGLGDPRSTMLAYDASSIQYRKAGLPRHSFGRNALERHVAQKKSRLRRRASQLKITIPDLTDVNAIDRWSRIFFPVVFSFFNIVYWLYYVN
T2 sequence (P18507 whole entry): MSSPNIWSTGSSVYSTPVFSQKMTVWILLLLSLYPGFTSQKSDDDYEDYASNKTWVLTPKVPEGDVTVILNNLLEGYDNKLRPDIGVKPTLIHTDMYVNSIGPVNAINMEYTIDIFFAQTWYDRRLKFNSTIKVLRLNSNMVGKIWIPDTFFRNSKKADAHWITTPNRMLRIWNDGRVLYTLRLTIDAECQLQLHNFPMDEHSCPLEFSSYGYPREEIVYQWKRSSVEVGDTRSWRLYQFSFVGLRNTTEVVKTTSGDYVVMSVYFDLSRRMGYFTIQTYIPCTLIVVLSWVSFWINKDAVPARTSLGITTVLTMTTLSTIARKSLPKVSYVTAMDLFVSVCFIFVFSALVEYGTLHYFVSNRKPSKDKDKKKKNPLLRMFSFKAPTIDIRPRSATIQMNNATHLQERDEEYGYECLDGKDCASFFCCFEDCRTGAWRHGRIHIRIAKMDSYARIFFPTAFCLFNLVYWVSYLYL
How it was run: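 Modulator dose–response with each concentration coapplied with GABA EC5. The peak current at GABA EC5 alone was subtracted from all responses, and the EC50 was taken from the fitted curve.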

[12] = filed as positive allosteric modulator

CN1CC[C@]2(O)c3cc(C(F)(F)F)ccc3N(C)[C@]12c1ccccc1 showed an Activity [1, 12] of 108%.
With CN1CC[C@]2(O)c3ccccc3N(C)[C@]12c1ccccc1 (racemic) the Activity [2] was “Active”, the Activity [3] was 17% and the Activity [4] was 28%. The Activity [1, 12] was 62%, the Activity [5] was “Active” and the Activity [6] was “Active”. The Activity [7] was “Active” and the Activity [8] was 1%.
In the case of COc1ccc([C@@]23N(C)CC[C@]2(O)c2ccccc2N3C)cc1 (racemic), the Activity [1] is reported as “inactive”.
Work on CN1c2ccccc2[C@@]2(O)CCN[C@@]12c1ccccc1 yielded an Activity [1, 12] of 41%.
In the case of CN1c2ccccc2[C@@]2(O)CCN(C(=O)OCc3ccccc3)[C@@]12c1ccccc1, the Activity [1] is reported as 9.6%.
With CN1CC[C@@]2(O)c3ccccc3N(C)[C@@]12c1ccccc1 the Activity [4] was 9.2%.
For COc1ccc2c(c1)[C@@]1(O)CCN(C)[C@@]1(c1ccccc1)N2C, the Activity [1] was 17%.
Work on Cc1ccc(-c2nc3ccc(C)cn3c2CC(=O)N(C)C)cc1 [ZOLPIDEM] yielded an EC50 [9] of 340 nM.
With CN1CC[C@@]2(O)c3cc(N4CCOCC4)ccc3N(C)[C@@]12c1ccccc1 the Activity [1] was -4.8%.
Compound CCN(CC)CCN1C(=O)CN=C(c2ccccc2F)c2cc(Cl)ccc21 [FLURAZEPAM] has an EC50 [9] of 270 nM.
With CN1CC[C@]2(O)c3cc(Br)ccc3N(C)[C@]12c1ccccc1 the Activity [1, 12] was 213% and the Activity [10] was “Active”.
With CN1CC[C@]2(O)c3ccccc3N(C)[C@]12c1ccccc1 [listing 1 of 2 here] the Activity [3] was 16%, the Activity [4] was 17% and the Activity [1, 12] was 125%.
In the case of CN1CC[C@]2(F)c3ccccc3N(C)[C@]12c1ccccc1, the Activity [1, 12] is reported as 100%.
With CN1CC[C@]2(O)c3cc(I)ccc3N(C)[C@]12c1ccccc1 the Activity [1, 12] was 231% and the Activity [10] was “Active”.
CO[C@]12CCN(C)[C@@]1(c1ccccc1)N(C)c1ccccc12 showed an Activity [1] of 21%.
Compound CN1CC[C@@]2(O)c3ccccc3N(C)[C@@]12c1ccc(Br)cc1 has an Activity [1, 12] of 155%.
With CN1CC[C@]2(O)c3ccccc3N(C)[C@]12c1ccccc1 [listing 2 of 2 here] the EC50 [11] was 110000 nM.
Work on CN1CC[C@]2(O)c3ccccc3N(C)[C@]12c1ccc(Br)cc1 yielded an Activity [1, 12] of 98%.
